An excerpt weighted towards active compounds, which were near 2.2% of everything screened.
NR2E3 ag-1 – activates human photoreceptor nuclear receptor NR2E3. AID 2300. GST-NR2E3/biotin-RetCOR TR-FRET, 1536-well. 320,000 compounds, 0.12% hits. Q9Y5X4. inhibition of corepressor binding, % at 4.78 µM;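 active = percent inhibition above the cutoff of mean plus 3 SD of all tested compounds, set per screening campaign, cut at about 20% in these data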;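 also: 0% = DMSO wells and 100% = biotin wells as full block of FRET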
Target sequence (Q9Y5X4 whole entry, looked up): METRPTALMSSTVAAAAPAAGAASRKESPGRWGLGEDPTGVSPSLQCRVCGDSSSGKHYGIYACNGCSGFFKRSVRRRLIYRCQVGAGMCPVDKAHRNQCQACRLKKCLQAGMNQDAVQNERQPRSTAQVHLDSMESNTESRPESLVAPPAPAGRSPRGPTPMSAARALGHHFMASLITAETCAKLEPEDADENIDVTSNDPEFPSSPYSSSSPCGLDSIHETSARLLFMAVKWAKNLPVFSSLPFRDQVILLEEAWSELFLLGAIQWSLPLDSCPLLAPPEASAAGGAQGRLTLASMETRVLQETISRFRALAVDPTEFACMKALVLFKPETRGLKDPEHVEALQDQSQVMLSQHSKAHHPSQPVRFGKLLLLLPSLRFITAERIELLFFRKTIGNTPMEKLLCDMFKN
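Material – GST-tagged NR2E3 plus biotinylated RetCOR corepressor · Quantity – NR2E3 fusion 1.35 nM · Times – 5 h incubation at 4 °C · Medium – pH 7.5 Tris-based buffer · Technique – TR-FRET, Eu(K)-anti-GST donor, streptavidin-D2 acceptor, ex 340, em 617/671 nm · Benchmarks – high control biotin, low control 0.6% DMSO · Format – 1536-well plates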
GAA850 FXN act – increases GAA850 frataxin promoter reporter activity; HEK293 lucGAA850 FXN promoter luciferase reporter, 24 h; percent of 10 µM SAHA response; 360,000 compounds, 0.56% hits; activation, % at 6 µM;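 active = activation above the average of all compounds screened plus 3 SD, cutoff fixed separately per campaign, cut at about 7.5% in these data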;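 also: 0% = DMSO wells and 100% = 10 µM SAHA wells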
V-ATPase pH – alters yeast V-ATPase proton transport; S. cerevisiae, pHLuorin cytosolic pH fluorescence; response, % at 10 µM; 350,000 compounds, 0.37% hits; in the data active = response mostly above about 7.3%, no sharp cut-off; inactive = mostly below about 5.4%; also: actives read high
Env fusion inh – inhibitors of HIV Env-mediated cell fusion; 360,000 compounds, 1.1% hits; HeLa-JRFL Env/CEM21 cell fusion, luciferase; inhibition, % at 12.3 µM;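 active = mean replicate inhibition score of at least 50 and every replicate individually at or above 50; inconclusive = only one of the two criteria met; inactive = mean below 50 and not all replicates reaching 50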;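 also: 0% = plate neutral controls and 100% = maraviroc near 300 nM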
GalR3 antagonist – human GalR3 antagonism; AID 651719; 360,000 compounds, 0.44% hits; HEK293 GalR3-CNG cAMP membrane potential fluorescence; galR3 body fused to GalR1 C-terminus; inhibition, % at 3 µM; O60755;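 active = inhibition above the screen-wide average plus 3 SD, cut at about 13% in these data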;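 also: forskolin and galanin both at EC90 stimulate the cells; cAMP rise reported by CNG channel membrane potential dye signal; 0% = forskolin plus galanin with DMSO and 100% = forskolin alone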
Target sequence (O60755 1-299 limits assumed): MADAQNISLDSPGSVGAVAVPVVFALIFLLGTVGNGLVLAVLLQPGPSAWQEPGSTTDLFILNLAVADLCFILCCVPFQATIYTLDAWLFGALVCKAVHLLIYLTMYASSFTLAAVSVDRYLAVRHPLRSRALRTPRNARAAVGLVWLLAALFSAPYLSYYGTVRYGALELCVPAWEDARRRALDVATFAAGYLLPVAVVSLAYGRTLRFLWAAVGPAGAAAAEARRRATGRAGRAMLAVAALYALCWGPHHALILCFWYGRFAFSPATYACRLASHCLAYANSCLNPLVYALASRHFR
NR2E3 ag-2 – agonists of human NR2E3 nuclear receptor | Q9Y5X4 | CHO-S Gal4-NCOR/VP16-NR2E3 two-hybrid, luciferase | inhibition of corepressor binding, % at 3.98 µM | 360,000 compounds, 0.35% hits;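 active = inhibition above the mean of all tested compounds plus 3 SD, cut at about 70% in these data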;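 also: 0% = DMSO with NR2E3 transfected cells and 100% = cells lacking NR2E3 construct; higher means lower luciferase signal from less NR2E3 corepressor binding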
GalR3 antag conf – GalR3 (human) antagonism, confirmation; HEK293 GalR3 CNG cAMP biosensor, membrane potential fluorescence; galR3 fused to GalR1 carboxy tail; challenged with forskolin and galanin at EC90; 1,600 compounds, 59% hits; AID 652245; shares compounds with GalR3 antagonist; inhibition, % at 3 µM;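 active = inhibition above the primary screen's cutoff, the mean inhibition of all screened compounds plus 3 SD, cut at about 13% in these data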;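 also: 0% = forskolin plus galanin and 100% = forskolin alone with DMSO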
CNG parental – counter-screen for GalR3 antagonists: nonspecific agonists in parental HEK-CNG cells; activation, % at 3 µM; 1,600 compounds, 10% hits; shares compounds with GalR3 antagonist; HEK293-CNG parental cells, cAMP membrane potential fluorescence; normalised: DMSO wells 0%, forskolin wells 100%; in the data active = activation above about 1.3%
* hit, by the source's call; [ ] = dose if it differs, or a comment.

What do the screens show for `CNC[C@@H]1Oc2cc(C#Cc3ccccc3OC)ccc2S(=O)(=O)N([C@H](C)CO)C[C@H]1C`?
Env fusion inh: -32[16.7 µM]

How did O=c1[nH]c2cccnc2c2ccsc12 do in these assays?
NR2E3 ag-1: 1; GAA850 FXN act: 2; V-ATPase pH: -1; Env fusion inh: -27; GalR3 antagonist: 23*; NR2E3 ag-2: 8; GalR3 antag conf: 17*; CNG parental: 0

How did C[C@H]1CN([C@@H](C)CO)C(=O)CCCn2nncc2CO[C@@H]1CN(C)S(=O)(=O)c1ccc(F)cc1 do in these assays?
Env fusion inh: 2[16.7 µM]

How did C[C@@H]1CN([C@@H](C)CO)S(=O)(=O)c2ccc(-c3cccc(C#N)c3)cc2O[C@H]1CN(C)Cc1cccc(F)c1 do in these assays?
Env fusion inh: 33[16.7 µM]

What do the screens show for `CC(C)NC(=O)NCC[C@H]1CC[C@@H](NS(=O)(=O)c2ccc(-c3ccccc3)cc2)[C@H](CO)O1`?
Env fusion inh: -5[16.7 µM]

Results for O=[N+]([O-])c1cccc(COc2cccc(CN3CCCCC3)c2)c1 ?
GAA850 FXN act: 1; V-ATPase pH: 3; Env fusion inh: 21; GalR3 antagonist: 3; NR2E3 ag-2: -19

Results for COc1cc(-c2nn3c(C4CCCCC4)nnc3s2)cc(OC)c1OC ?
NR2E3 ag-1: 2; GAA850 FXN act: 0; V-ATPase pH: 7; GalR3 antagonist: 18*; NR2E3 ag-2: 12; GalR3 antag conf: 8; CNG parental: 0

How did CN(CC(=O)Nc1cccc(Cl)c1)C1=NS(=O)(=O)c2ccccc21 do in these assays?
GAA850 FXN act: -2; V-ATPase pH: 3; Env fusion inh: 10; GalR3 antagonist: -1; NR2E3 ag-2: -1

Results for COc1ccc(C2=NN(C(=O)c3cccs3)C(O)(C(F)(F)F)C2)cc1 (stereo not given) ?
NR2E3 ag-1: -1; GAA850 FXN act: 4; V-ATPase pH: 2; Env fusion inh: 12; GalR3 antagonist: 88*; NR2E3 ag-2: -3; GalR3 antag conf: 94*; CNG parental: 1

What do the screens show for `CC(C)NC(=O)Nc1ccc2c(c1)CC(=O)N([C@H](C)CO)C[C@@H](C)[C@H](CN(C)C(=O)Nc1ccccc1)O2`?
Env fusion inh: 7[16.7 µM]

What do the screens show for `O=c1[nH]c(SCCOc2ccccc2)nc2ccccc12`?
NR2E3 ag-1: 2; GAA850 FXN act: 3; V-ATPase pH: 1; Env fusion inh: -128; GalR3 antagonist: -7; NR2E3 ag-2: -65

Results for CCc1c(C(=O)Nc2ccc(OC)c(Cl)c2)[nH]c(C)c1C(C)=O ?
NR2E3 ag-1: 2; GAA850 FXN act: -2; V-ATPase pH: 0; Env fusion inh: 0; GalR3 antagonist: 28*; NR2E3 ag-2: -15; GalR3 antag conf: 13*; CNG parental: 0

What do the screens show for `O=C(c1cc(COc2c(F)cccc2F)on1)N1CCC(c2ccccc2Cl)C1` (stereo not given)?
NR2E3 ag-1: 4; GAA850 FXN act: 3; V-ATPase pH: 3; Env fusion inh: -33; GalR3 antagonist: 3; NR2E3 ag-2: -39

How did CCN(CC)S(=O)(=O)c1ccc(N2CCOCC2)c(NC(=S)NC(=O)c2ccco2)c1 do in these assays?
NR2E3 ag-1: 1; GAA850 FXN act: 3; V-ATPase pH: 3; Env fusion inh: 31; GalR3 antagonist: -2; NR2E3 ag-2: -1

Results for CO[C@H]1CN(C)C(=O)c2ccc(NC(C)=O)cc2OC[C@@H](C)N(CC2CC2)C[C@@H]1C ?
Env fusion inh: 3[16.7 µM]

What do the screens show for `Cc1ccc(NC(=O)CSc2ncnc3ccccc23)cc1S(=O)(=O)N1CCCCCC1`?
NR2E3 ag-1: 1; GAA850 FXN act: -1; V-ATPase pH: -5; GalR3 antagonist: 96*; NR2E3 ag-2: -15; GalR3 antag conf: 108*; CNG parental: -2

What do the screens show for `C/C=C/C(=O)Nc1cccc(C2=NOC3(C2)C[C@@H](C(N)=O)N(C(=O)c2cc([N+](=O)[O-])cc([N+](=O)[O-])c2C)C3)c1` (stereo not given in full)?
NR2E3 ag-1: 1; GAA850 FXN act: 2; V-ATPase pH: 0; Env fusion inh: -21; GalR3 antagonist: 13*; NR2E3 ag-2: -4; GalR3 antag conf: 1; CNG parental: 0

How did CCOC(=O)/C=C/[C@H]1CCc2cccc(Cl)c2O1 do in these assays?
NR2E3 ag-1: -3; GAA850 FXN act: 1; V-ATPase pH: -5; Env fusion inh: -21; GalR3 antagonist: -3; NR2E3 ag-2: 27

What do the screens show for `CCOC(=O)c1cc2c(C)n(-c3ccc(C)cc3)c(C)c2ccc1=O`?
NR2E3 ag-1: 2; GAA850 FXN act: 2; V-ATPase pH: -1; Env fusion inh: -229; GalR3 antagonist: -7; NR2E3 ag-2: -29

How did CCOC(=O)C1=C(C)NC2=C(C(=O)c3ccccc32)C1c1ccc(O)cc1 (stereo not given) do in these assays?
NR2E3 ag-1: -6; GAA850 FXN act: 2; V-ATPase pH: 0; Env fusion inh: 5; GalR3 antagonist: 20*; NR2E3 ag-2: 2; GalR3 antag conf: 8; CNG parental: 0

Results for Cc1cc(C)n(-c2ccc(C(=O)Nc3ccc(S(=O)(=O)NCc4ccco4)cc3)cc2)n1 ?
NR2E3 ag-1: -1; GAA850 FXN act: -4; V-ATPase pH: 1; Env fusion inh: 48; GalR3 antagonist: 71*; NR2E3 ag-2: 36; GalR3 antag conf: 61*; CNG parental: -1

What do the screens show for `Cc1ccc(NC(=O)OCc2ccccc2S(C)=O)cc1` (stereo not given)?
NR2E3 ag-1: 0; GAA850 FXN act: 3; V-ATPase pH: 2; Env fusion inh: -3; GalR3 antagonist: 15*; NR2E3 ag-2: -12; GalR3 antag conf: 29*; CNG parental: 0

What do the screens show for `COc1cccc(C2CC(c3ccc(C)cc3)Nc3nc(N)nn32)c1` (stereo not given)?
NR2E3 ag-1: 0; GAA850 FXN act: -1; V-ATPase pH: 0; Env fusion inh: 9; GalR3 antagonist: -2; NR2E3 ag-2: -2

What do the screens show for `CC(C)NC(=O)N(C)C[C@@H]1OCCCC[C@@H](C)Oc2ccc(NC(=O)CCCN(C)C)cc2C(=O)N([C@@H](C)CO)C[C@H]1C`?
Env fusion inh: -10[16.7 µM]

What do the screens show for `COc1ccc(-c2ccc3c(c2)O[C@@H](CN(C)Cc2ccccc2C(=O)O)[C@H](C)CN([C@@H](C)CO)S3(=O)=O)cc1`?
Env fusion inh: -2[16.7 µM]

Screens (PubChem BioAssay)
